Assay results reported in ChEMBL document CHEMBL1146555, “Bioactive novel polyphenols from the fruit of Manilkara zapota (Sapodilla)” (J Nat Prod, 2003).

Assays:
[1] = system: Radical scavenging activity; assay: Antioxidant activity assessed as DPPH radical scavenging activity after 30 mins; type: functional
Summary of the method: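 Test samples in DMSO mixed with 300 µM ethanolic DPPH, incubated 37 °C for 30 min, absorbance read at 515 nm. Final test concentrations typically 1-50 µg/mL. Percent inhibition relative to DMSO-treated control; IC50 = concentration scavenging 50% of DPPH radicals.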

SW480 = assay: Cytotoxicity against human SW480 cells after 72 hrs by MTT assay; type: functional, cell-based; conditions: SW480, 72 h
Summary of the method: (§1)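 Human colon cancer cells kept in DMEM with 10% FBS, 5% CO2, 37 °C, no antibiotics. About 3.0 × 10^4 cells per well, grown to 40% confluence, then exposed to compounds in DMSO for 72 h. MTT (5 mg/mL stock) added 4 h, formazan solubilized, absorbance at 570 nm. Octuplicate wells, mean and SD; IC50 by linear regression.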

HCT-116 = assay: Cytotoxicity against human HCT116 cells after 72 hrs by MTT assay; type: functional, cell-based; conditions: HCT-116, 72 h; summary of the method: as §1

Row | SMILES | IC50 [1] [µM] | IC50 (SW480) [µM] | IC50 (HCT-116) [µM]
1 | COC(=O)[C@]1(O)C[C@@H](O)[C@@H](OC(=O)c2cc(O)c(O)c(O)c2)[C@H](OC(=O)/C=C/c2ccc(O)c(O)c2)C1 | 12.9 | 160 | 190
2 | O=C(/C=C/c1ccc(O)c(O)c1)O[C@@H]1C[C@](O)(C(=O)O)C[C@@H](O)[C@H]1O [CHLOROGENIC ACID] | 39.5 | 353 | 367
3 | O=C(O[C@@H]1Cc2c(O)cc(O)cc2O[C@@H]1c1cc(O)c(O)c(O)c1)c1cc(O)c(O)c(O)c1 [EPIGALOCATECHIN GALLATE] | – | 195 | 161
4 | O=C(/C=C/c1ccc(O)c(O)c1)O[C@@H]1C[C@](O)(C(=O)O)C[C@@H](O)[C@H]1OC(=O)c1cc(O)c(O)c(O)c1 | 23.5 | 134 | 154
